Data reported in ChEMBL document CHEMBL2331371, “Natural products inspired synthesis of neuroprotective agents against H₂O₂-induced cell death” (Bioorg Med Chem Lett, 2013).
Active and inactive are the calls of the source. The calls are words filed in the database; no cut-off is given here.

How the values were obtained:
PC-12 [1] = experiment: Effect on Na+/K+ ATPase activity in rat PC12 cells assessed as inorganic phosphate liberation using ATP as substrate at 50 uM after 1 hr by colorimetric analysis; assay type: cell-based
Outline: (§1)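 Adherent PC12 cells exposed 1 h to 50 µM compound, either alone or together with 100 µM H2O2, then harvested. ATPase assayed in two parallel runs, total and ouabain-insensitive. Inorganic phosphate formed in 30 min quantified colorimetrically; Na+/K+-ATPase activity taken as the difference without versus with ouabain. Triplicate experiments; means ± SEM, Student t-test.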

PC-12 [2] = experiment: Neuroprotective activity against H2O2-induced oxidative stress in rat PC12 cells assessed as increase in cell viability treated for 6 hrs prior to H2O2 addition measured after 18 hrs by Synergy Hybrid H1 reader analysis; assay type: functional, cell-based
Outline: (§2)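 PC12 cells pretreated 6 h with compound at 0.1, 1, 10, 50, 100 or 150 µM, then challenged with 100 µM H2O2 for a further 18 h. Untreated cells served as 100% survival. Cells harvested for viability assay. Triplicates with three separate culture batches; means ± SEM, Student t-test, p<0.05.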

PC-12 [3] = experiment: Inhibition of H2O2-induced decrease in Na+/K+ ATPase activity in rat PC12 cells assessed as increase in inorganic phosphate liberation using ATP as substrate at 50 uM after 1 hr by colorimetric analysis in presence H2O2; assay type: cell-based; outline: as §1
PC-12 [4] = experiment: Neuroprotective activity against H2O2-induced oxidative stress in rat PC12 cells assessed as increase in cell viability at 0.1 to 150 uM treated for 6 hrs prior to H2O2 addition measured after 18 hrs by Synergy Hybrid H1 reader analysis; assay type: functional, cell-based
Outline: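 PC12 cells pretreated 6 h with test agent (0.1, 1, 10, 50, 100, 150 µM), then 100 µM H₂O₂ added for a further 18 h. Untreated cells set as 100% survival; H₂O₂-only cells as injury control. Cells then harvested for viability assay. Triplicate runs over three separate culture batches; means ± SEM, Student t-test, p < 0.05.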

PC-12 [5] = experiment: Neuroprotective activity against H2O2-induced oxidative stress in rat PC12 cells assessed as increase in cell viability at 0.1 to 10 uM treated for 6 hrs prior to H2O2 addition measured after 18 hrs by Synergy Hybrid H1 reader analysis; assay type: functional, cell-based; outline: as §2

Compound | Activity (PC-12 [1]) | Activity (PC-12 [2]) | inhibition (PC-12 [3]) | Activity (PC-12 [4]) | Activity (PC-12 [5])
C[C@]12CCCC[C@@]1(O)C(=O)C[C@H]2c1ccco1 | inactive | Dose-dependent effect | Active |  | 
C[C@]12CCCC[C@@]1(O)OC(=O)C=C2c1ccoc1 | inactive | Dose-dependent effect | Active |  | 
C[C@]12CCCC[C@@]1(O)C(=O)CC2c1ccoc1 (single isomer, unassigned) | inactive |  |  | Active | 
C[C@]12CCCC[C@H]1C(=O)C=C2c1ccoc1 | inactive | Dose-dependent effect | Active |  | Active
C[C@]12CCCC[C@@]1(O)C(=O)C=C2c1ccoc1 | inactive | Dose-dependent effect |  |  | Active
C[C@]12CCCC[C@@]1(O)C(=O)C=C2c1ccco1 | inactive |  | Active | Active | 
